2 compounds from ChEMBL document CHEMBL4152269, “New N-phenylpyrrolamide DNA gyrase B inhibitors: Optimization of efficacy and antibacterial activity” (Eur J Med Chem, 2018) can be followed below.

Each structure is given as a SMILES string. Values after ≈ are worked out from the molar mass of the structure shown. Active and inactive are the calls of the source. No cut-off for these calls is given here.

Data set [1] has as its system Escherichia coli. Briefly: microbe, parasite or virus in culture. Particulars: ATCC 25922, 18 h.
A short description of data set [2]: Inhibition of Escherichia coli C-terminal His6-tagged topoisomerase-4 expressed in Escherichia coli BL21(DE3) preincubated for 10 mins followed by ATP addition measured after 30 mins by purine nucleoside phosphorylase enzyme coupled spectrophotometric method.
A short description of data set [3]: Inhibition of Staphylococcus aureus topoisomerase-4 assessed as residual activity preincubated for 10 mins followed by ATP addition measured after 30 mins by purine nucleoside phosphorylase enzyme coupled spectrophotometric method.
In data set [4] the test system is Staphylococcus aureus. Put plainly: Growth inhibition of Staphylococcus aureus ATCC 25923 at 50 uM after 24 hrs by broth microdilution method relative to control. The data set is classed as functional. The conditions noted are these: ATCC 25923, 24 h, read-out: GI.
In data set [5] the test system is Enterococcus faecalis. Put plainly: Growth inhibition of Enterococcus faecalis ATCC 29212 at 50 uM after 24 hrs by broth microdilution method relative to control. It counts as functional. The conditions noted are these: ATCC 29212, 24 h, read-out: GI.
Data set [6] deals with Escherichia coli. Put plainly: Growth inhibition of Escherichia coli ATCC 25922 at 50 uM after 24 hrs by broth microdilution method relative to control. The conditions noted are these: ATCC 25922, 24 h, read-out: GI. It counts as functional.
Data set [7] deals with Pseudomonas aeruginosa. Briefly: Growth inhibition of Pseudomonas aeruginosa ATCC 27853 at 50 uM after 24 hrs by broth microdilution method relative to control. It counts as functional. The conditions noted are these: ATCC 27853, 24 h, read-out: GI.
For data set [8], the system named is Escherichia coli. Briefly: Growth inhibition of tolC deficient Escherichia coli JW5503 at 50 uM after 24 hrs by broth microdilution method relative to control. It counts as functional. Particulars: JW5503, 24 h, read-out: GI.
Data set [9] deals with Escherichia coli. Briefly: Growth inhibition of lpxC deficient Escherichia coli JD17464 at 50 uM after 24 hrs by broth microdilution method relative to control. It counts as functional. Particulars: JD17464, 24 h, read-out: GI.
Data set [10] has as its system Enterococcus faecalis. Put plainly: Antibacterial activity against Enterococcus faecalis ATCC 29212 after 18 hrs by broth microdilution method. The data set is classed as functional. Particulars: ATCC 29212, 18 h.
Data set [11] relates to Staphylococcus aureus. Briefly: Antibacterial activity against Staphylococcus aureus ATCC 29213 after 18 hrs by broth microdilution method. The conditions noted are these: ATCC 29213, 18 h. It counts as functional. Put shortly:
(§1)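 EUCAST/ISO 20776-1 broth microdilution using 12-step serial dilutions in cation-adjusted Mueller-Hinton II broth. About 5 × 10^4 bacteria were inoculated per well and incubated at 37 °C, shaken at 300 rpm, for 18 h. Growth was read as OD600. MIC is the lowest concentration giving background-normalized OD600 below 0.05, from 3 replicates.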

In data set [12] the test system is Staphylococcus aureus. Briefly: Antibacterial activity against methicillin-resistant Staphylococcus aureus ATCC 43300 after 18 hrs by broth microdilution method. It counts as functional. The conditions noted are these: ATCC 43300, 18 h.
Data set [13] has as its system Escherichia coli. Briefly: Antibacterial activity against Escherichia coli ATCC 25922 up to 50 uM after 18 hrs by broth microdilution method. The data set is classed as functional, organism-based. The method in brief: (§2)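 Broth microdilution per EUCAST/ISO 20776-1:2006: 12-step serial dilutions of compound in cation-adjusted Mueller-Hinton II broth, about 5 × 10^4 bacteria per well, 37 °C with shaking at 300 rpm, OD600 read after 18 h. MIC is the lowest concentration with background-normalized OD600 below 0.05, i.e. no visible growth; 3 replicates. Top concentration 50 μM.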

Data set [14] relates to Escherichia coli. Briefly: Antibacterial activity against Escherichia coli MG1655 up to 50 uM after 18 hrs by broth microdilution method. It counts as functional, organism-based. Particulars: K-12 substr. MG1655. The method in brief: as §2
The subject of data set [15] is Escherichia coli. Briefly: Antibacterial activity against Escherichia coli BW25113 up to 50 uM after 18 hrs by broth microdilution method. It counts as functional, organism-based. The method in brief: as §2
For data set [16], the system named is Escherichia coli. Put plainly: Antibacterial activity against tolC deficient Escherichia coli BW25113 up to 50 uM after 18 hrs by broth microdilution method. The data set is classed as functional, organism-based. The method in brief: as §2
The subject of data set [17] is Escherichia coli. Briefly: Antibacterial activity against acrB deficient Escherichia coli BW25113 up to 50 uM after 18 hrs by broth microdilution method. It counts as functional, organism-based. The method in brief:
as §2

The subject of data set [18] is Escherichia coli. Put plainly: Antibacterial activity against dapF deficient Escherichia coli BW25113 up to 50 uM after 18 hrs by broth microdilution method. It counts as functional, organism-based. Put shortly:
as §2

For data set [19], the system named is Escherichia coli. Put plainly: Antibacterial activity against mrcB deficient Escherichia coli BW25113 up to 50 uM after 18 hrs by broth microdilution method. The data set is classed as functional, organism-based. Put shortly:
as §1

In data set [20] the test system is Escherichia coli. Put plainly: Antibacterial activity against surA deficient Escherichia coli BW25113 up to 50 uM after 18 hrs by broth microdilution method. The data set is classed as functional, organism-based. Put shortly:
as §2

Data set [21] deals with Escherichia coli. Put plainly: Antibacterial activity against Escherichia coli ATCC 25922 after 18 hrs in presence of efflux pump inhibitor PAbetaN by broth microdilution method. It counts as functional. Particulars: ATCC 25922, 18 h. The method in brief:
(§3)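 Efflux pump inhibitor PAβN was added to EUCAST/ISO 20776-1 broth microdilution using 12-step serial dilutions in cation-adjusted Mueller-Hinton II broth. About 5 × 10^4 bacteria were inoculated per well and incubated at 37 °C, shaken at 300 rpm, for 18 h, then read at OD600. MIC is the lowest concentration with background-normalized OD600 below 0.05, from 3 replicates.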

The subject of data set [22] is Escherichia coli. Put plainly: Antibacterial activity against Escherichia coli MG1655 after 18 hrs in presence of efflux pump inhibitor PAbetaN by broth microdilution method. Particulars: K-12 substr. MG1655, 18 h. The data set is classed as functional. Put shortly:
as §3

In data set [23] the test system is Escherichia coli. Put plainly: Antibacterial activity against Escherichia coli BW25113 up to 20 uM after 18 hrs in presence of efflux pump inhibitor PAbetaN by broth microdilution method. The data set is classed as functional, organism-based.
The test system of data set [24] is Escherichia coli. Put plainly: Antibacterial activity against dapF deficient Escherichia coli BW25113 up to 20 uM after 18 hrs in presence of efflux pump inhibitor PAbetaN by broth microdilution method. It counts as functional, organism-based. The method in brief:
(§4)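 Same EUCAST broth microdilution in cation-adjusted Mueller-Hinton II broth, 12-step compound dilutions, about 5 × 10^4 bacteria per well, 37 °C, 300 rpm, OD600 at 18 h. Parental and mutant strains were co-treated with the efflux pump inhibitor PAβN. MIC taken as normalized OD600 below 0.05; 3 replicates.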

The subject of data set [25] is Escherichia coli. Put plainly: Antibacterial activity against mrcB deficient Escherichia coli BW25113 up to 20 uM after 18 hrs in presence of efflux pump inhibitor PAbetaN by broth microdilution method. It counts as functional, organism-based. The method in brief:
as §4

Data set [26] concerns Escherichia coli. Put plainly: Antibacterial activity against surA deficient Escherichia coli BW25113 after 18 hrs in presence of efflux pump inhibitor PAbetaN by broth microdilution method. It counts as functional. The conditions noted are these: BW25113, 18 h. The method in brief: as §3
Data set [27] concerns Escherichia coli. Briefly: Antibacterial activity against Escherichia coli MG1655 harboring NOG R136C mutant up to 50 uM after 18 hrs in presence of efflux pump inhibitor PAbetaN by broth microdilution method. Particulars: K-12 substr. MG1655. It counts as functional, organism-based.
A short description of data set [28]: Cytotoxicity against human HepG2 cells assessed as cell proliferation at 50 uM after 72 hrs by MTS assay relative to control. The data set is classed as cell-based. The conditions noted are these: read-out: Activity. The method in brief: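 MTS assay in HepG2 grown in Eagle's MEM with 2 mM L-glutamine, penicillin/streptomycin and 10% FBS, at 37 °C under 5% CO2. Cells seeded at 2000 per well and attached for 24 h. Compound added at 50 μM (0.5% DMSO final) for 72 h, then reagent for 3 h and A490 read. […] Triplicate wells, two repeats, Welch's t-test.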

Data set [29] relates to HUVEC. Briefly: Cytotoxicity against HUVEC assessed as reduction in cell proliferation after 72 hrs by MTS assay. It counts as cell-based. Particulars: Homo sapiens. Put shortly: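 MTS assay in HUVEC grown in Eagle's MEM with 2 mM L-glutamine, penicillin/streptomycin and 10% FBS, at 37 °C under 5% CO2. Cells seeded at 2000 per well, attached for 24 h, then exposed to six compound concentrations (0.5% DMSO final) for 72 h. Reagent added for 3 h before reading A490. IC50 derived against DMSO-treated cells; triplicate wells, two repeats.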

In data set [1], `O=C(O)c1cn(C2CC2)c2cc(N3CCNCC3)c(F)cc2c1=O` [CIPROFLOXACIN] showed an MIC90 of 0.05 µM (≈ 0.0166 µg/mL).

Consider `Cc1[nH]c(C(=O)Nc2ccc(C(=O)N[C@@H](C)c3n[nH]c(=O)o3)cc2OC(C)C)c(Cl)c1Cl`, for which the IC50 in data set [2] worked out at 11 µM; in [3], 12 µM; in [29] it was 40.7 µM. Moreover, the inhibition of growth at 50 µM in data set [4] is 100%; in data set [5], 97%; in [6] it was 5%; in data set [7], -1%; in [8], 51%; in data set [9], 0%. Moreover, the MIC90 in data set [10] is 1.56 µM (≈ 0.752 µg/mL); in [11], 4.17 µM (≈ 2.01 µg/mL); in data set [12], 3.13 µM (≈ 1.51 µg/mL); in data set [21], 4.6 µM; in data set [22], 10.2 µM; in data set [26] it was 13.8 µM. In addition, the result in [13], in data set [14], in data set [15], in [16], in data set [17] and in [18] was inactive. Besides, the outcome in data set [19], in [20], in [23], in [24], in data set [25] and in [27] was inactive. Moreover, the viability at 72 h, 50 µM in [28] was 85%.
